Test results as given in ChEMBL document CHEMBL5325493, “Discovery of AD258 as a Sigma Receptor Ligand with Potent Antiallodynic Activity” (J Med Chem, 2023).
Active and inactive are the calls of the source. The calls are words filed in the database; no cut-off is given here.

How the values were obtained:
[1] = target: Sigma non-opioid intracellular receptor 1 (Homo sapiens, UniProt Q99720); experiment: Binding affinity to S1R (unknown origin)
Procedure, shortened: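 Rat liver homogenates from male Sprague Dawley rats in 50 mM Tris pH 8. […] Incubated 120 min at 37 °C, then filtration and scintillation counting. Ki is the mean ± SD of at least two experiments in duplicate.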

[2] = target: Sigma intracellular receptor 2 (Homo sapiens, UniProt Q5BJF2); experiment: Binding affinity to S2R (unknown origin)
Chain of Sigma intracellular receptor 2 (Q5BJF2 whole entry): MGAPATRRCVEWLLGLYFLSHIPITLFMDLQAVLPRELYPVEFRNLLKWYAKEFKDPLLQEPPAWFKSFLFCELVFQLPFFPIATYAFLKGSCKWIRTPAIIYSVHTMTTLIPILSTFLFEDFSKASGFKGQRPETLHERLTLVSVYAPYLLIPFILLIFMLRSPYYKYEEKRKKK

[3] = system: Mus musculus; experiment: Anti-allodynic activity against capsaicin-induced wild type CD1 mouse allodynia model assessed as reversal of capsaicin induced hypersensitivity by measuring latency value at 40 mg/kg, sc preincubated for 5 with […] followed by compound addition for 30 mins prior to capsaicin stimulation; format: functional, organism-based
Procedure, shortened: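 Female CD1 mice, 25–30 g, acclimated at least 1 week. Mechanical allodynia induced by intraplantar capsaicin; read-out is response latency to mechanical stimulation of the paw. Compound given s.c.; the S1R agonist PRE-084 (32 mg/kg, s.c.) was co-administered to test reversal. Values are mean ± SEM from 6–9 animals per group.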

[4] = system: Mus musculus; experiment: Anti-allodynic activity against capsaicin-induced d sc dosed wild type CD1 mouse allodynia model assessed as reversal of capsaicin induced hypersensitivity by measuring latency value preincubated for 30 mins followed by capsaicin addition (reference value: 13.51 +/- 1.93 sec); format: functional; conditions: dose 10-40 mg/kg
[5] = Toxicity in wild type CD1 mouse assessed as effect on motor coordination at 60 mg/kg, sc measured upto 240 mins by rotarod test; format: organism-based; conditions: in vivo, 4 h
Procedure, shortened: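 Female CD1 mice, 25–30 g. Latency to fall from the rotarod was recorded immediately before and several times after s.c. dosing, over 4 h; vehicle was DMSO 5% in saline. Mean ± SEM from 6–7 animals; 2-way repeated measures ANOVA followed by Student–Newman–Keuls test against time 0.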

[6] = system: Mus musculus; experiment: Anti-allodynic activity against capsaicin-induced wild type CD1 mouse allodynia model assessed as reversal of capsaicin induced hypersensitivity by measuring latency value at 20 mg/kg, sc preincubated for 5 with […] followed by compound addition for 30 mins prior to capsaicin stimulation; format: functional, organism-based
[7] = Cytotoxicity against HCE cells assessed as reduction in cell viability at 100 uM […] by MTT assay; format: toxicity, cell-based; conditions: human
[8] = Cytotoxicity against HCE cells assessed as reduction in cell viability at above 20 uM incubated for 1 hr by MTT assay; format: toxicity, cell-based; conditions: human
Procedure, shortened: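 HCE cells in MEM with 10% FBS, grown to 80–90% confluence. Exposed to compounds in free medium for 20 h. MTT (5 mg/mL in PBS, 1:5 of medium volume) then added for 1 h; formazan dissolved in DMSO and read at 540 nm. Viability expressed as % of untreated cells; three independent experiments.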

[9] = Cytotoxicity against HCE cells at 50 to 100 uM […] by LDH assay; format: toxicity, cell-based; conditions: human, 1.25 h, dose 50-100 µM
[10] = target: Sigma non-opioid intracellular receptor 1 (Rattus norvegicus, UniProt Q9R0C9); experiment: Displacement of [3H]-(+)-pentazocine from rat liver homogenate S1R incubated for 120 mins by liquid scintillation counting method; format: tissue-based
Chain of Sigma non-opioid intracellular receptor 1 (Rattus norvegicus, UniProt Q9R0C9) (Q9R0C9 whole entry): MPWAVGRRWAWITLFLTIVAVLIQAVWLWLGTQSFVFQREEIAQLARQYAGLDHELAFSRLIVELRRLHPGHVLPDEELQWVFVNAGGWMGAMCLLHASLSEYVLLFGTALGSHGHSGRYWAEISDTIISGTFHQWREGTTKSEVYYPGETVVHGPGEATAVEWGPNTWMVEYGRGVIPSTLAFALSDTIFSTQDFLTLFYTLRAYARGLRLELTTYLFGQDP

[11] = target: Sigma non-opioid intracellular receptor 1 (Rattus norvegicus) (UniProt Q9R0C9); experiment: Selectivity ratio of Ki for binding affinity to rat liver homogenate S1R incubated for 2 hrs in absence of phenytoin to Ki for binding affinity to rat liver homogenate S1R incubated for 2 hrs in presence of phenytoin; format: tissue-based
Chain of Sigma non-opioid intracellular receptor 1 (Rattus norvegicus) (Q9R0C9 whole entry): as above

[12] = system: Mus musculus; experiment: Anti-allodynic activity against capsaicin-induced wild type CD1 mouse allodynia model assessed as reversal of capsaicin induced hypersensitivity by measuring latency value at 10 mg/kg, sc preincubated for 5 with […] followed by compound addition for 30 mins prior to capsaicin stimulation; format: functional, organism-based
[13] = system: Mus musculus; experiment: Anti-allodynic activity against capsaicin-induced wild type CD1 mouse allodynia model assessed as reversal of capsaicin induced hypersensitivity by measuring latency value at 5 mg/kg, sc preincubated for 30 mins followed by capsaicin addition (reference value: 13.51 +/- 1.93 sec); format: functional, organism-based
[14] = system: Mus musculus; experiment: Anti-allodynic activity against capsaicin-induced wild type CD1 mouse allodynia model assessed as reversal of capsaicin induced hypersensitivity by measuring latency value at 0.6 to 1.25 mg/kg, sc preincubated for 30 mins followed by capsaicin addition (reference value: 13.51 +/- 1.93 sec); format: functional, organism-based; conditions: dose 0.6-1.25 mg/kg
[15] = Toxicity in wild type CD1 mouse assessed as effect on motor coordination at 1.25 mg/kg, sc measured upto 240 mins by rotarod test; format: organism-based; conditions: in vivo, time < 240 hrs
Procedure, shortened: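 Female CD1 mice on rotarod; latency to fall recorded immediately before and at several times over 4 h after s.c. dosing. Vehicle was 5% DMSO in saline; pregabalin 60 mg/kg s.c. served as the motor-deficit control. Mean ± SEM from 6–7 animals, analysed by 2-way repeated-measures ANOVA with Student–Newman–Keuls test.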

[16] = target: Cannabinoid receptor 2 (Homo sapiens) (UniProt P34972); experiment: Inhibition of CB2 (unknown origin) at 1 uM relative to control
Chain of Cannabinoid receptor 2 (Homo sapiens) (P34972 whole entry): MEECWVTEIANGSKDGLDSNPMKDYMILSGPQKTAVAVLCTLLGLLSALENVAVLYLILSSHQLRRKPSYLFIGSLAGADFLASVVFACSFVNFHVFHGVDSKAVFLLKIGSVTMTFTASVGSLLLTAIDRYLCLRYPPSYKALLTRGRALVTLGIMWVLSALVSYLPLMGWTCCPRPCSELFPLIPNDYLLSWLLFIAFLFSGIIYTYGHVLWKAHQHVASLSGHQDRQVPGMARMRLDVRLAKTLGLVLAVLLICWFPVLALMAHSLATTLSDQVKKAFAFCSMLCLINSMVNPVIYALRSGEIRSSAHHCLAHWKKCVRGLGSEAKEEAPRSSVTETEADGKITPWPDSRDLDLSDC
Procedure, shortened: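 Membranes from CHO-K1 cells expressing human CB2, 30 µg per sample, in modified HEPES pH 7.0. […] Nonspecific binding with 10 µM R(+)-WIN-55,212-2. Compound tested at 1 µM; bound radioligand counted after filtration.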

[17] = target: Delta-type opioid receptor (Homo sapiens) (UniProt P41143); experiment: Inhibition of DOR (unknown origin) at 1 uM relative to control
Chain of Delta-type opioid receptor (Homo sapiens) (P41143 whole entry): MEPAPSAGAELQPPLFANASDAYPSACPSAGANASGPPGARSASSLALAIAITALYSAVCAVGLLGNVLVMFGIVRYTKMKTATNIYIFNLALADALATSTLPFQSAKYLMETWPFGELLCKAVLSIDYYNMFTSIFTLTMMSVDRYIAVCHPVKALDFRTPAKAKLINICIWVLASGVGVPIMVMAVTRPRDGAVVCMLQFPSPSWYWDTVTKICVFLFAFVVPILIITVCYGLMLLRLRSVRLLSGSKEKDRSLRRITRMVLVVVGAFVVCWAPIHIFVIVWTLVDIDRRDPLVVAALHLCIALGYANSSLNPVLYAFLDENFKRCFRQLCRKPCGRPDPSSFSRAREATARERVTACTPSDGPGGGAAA

[18] = target: Cannabinoid receptor 1 (Homo sapiens) (UniProt P21554); experiment: Inhibition of CB1 (unknown origin) at 1 uM relative to control
Chain of Cannabinoid receptor 1 (Homo sapiens) (P21554 whole entry): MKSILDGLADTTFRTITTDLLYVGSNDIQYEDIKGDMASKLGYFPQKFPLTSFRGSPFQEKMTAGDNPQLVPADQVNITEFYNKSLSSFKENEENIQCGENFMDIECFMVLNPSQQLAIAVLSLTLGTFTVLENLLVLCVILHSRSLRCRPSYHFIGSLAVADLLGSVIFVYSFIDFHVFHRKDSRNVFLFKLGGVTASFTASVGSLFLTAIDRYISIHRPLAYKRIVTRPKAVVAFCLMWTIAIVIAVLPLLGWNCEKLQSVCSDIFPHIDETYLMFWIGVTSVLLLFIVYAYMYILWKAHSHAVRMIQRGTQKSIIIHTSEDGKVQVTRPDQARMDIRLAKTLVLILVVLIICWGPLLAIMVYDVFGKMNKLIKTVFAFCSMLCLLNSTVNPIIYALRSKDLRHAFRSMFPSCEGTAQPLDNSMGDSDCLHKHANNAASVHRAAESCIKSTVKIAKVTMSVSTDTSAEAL
Procedure, shortened: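 Membranes from rat Chem-1 cells expressing human recombinant CB1, 5 µg per sample, in modified HEPES pH 7.4. […] Nonspecific binding with 10 µM CP 55,940. Compound tested at 1 µM; filtration and counting of specifically bound radioligand.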

[19] = target: Kappa-type opioid receptor (Homo sapiens) (UniProt P41145); experiment: Inhibition of KOR (unknown origin) at 1 uM relative to control
Chain of Kappa-type opioid receptor (Homo sapiens) (P41145 whole entry): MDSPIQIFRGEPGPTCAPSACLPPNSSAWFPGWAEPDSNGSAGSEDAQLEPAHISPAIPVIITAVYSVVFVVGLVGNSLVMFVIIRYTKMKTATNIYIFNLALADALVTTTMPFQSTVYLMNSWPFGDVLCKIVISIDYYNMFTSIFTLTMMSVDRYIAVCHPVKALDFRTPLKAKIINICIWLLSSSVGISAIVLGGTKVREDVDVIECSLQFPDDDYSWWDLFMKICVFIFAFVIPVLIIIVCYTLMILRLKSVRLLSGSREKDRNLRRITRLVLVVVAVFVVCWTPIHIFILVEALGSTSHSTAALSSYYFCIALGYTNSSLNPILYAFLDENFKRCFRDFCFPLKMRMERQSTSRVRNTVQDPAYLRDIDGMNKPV
Procedure, shortened: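 Nonspecific binding defined with 10 µM naloxone. Filtration through PEI-presoaked filters, then scintillation counting.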

[20] = system: Mus musculus; experiment: Anti-allodynic activity against capsaicin-induced wild type CD1 mouse allodynia model assessed as reversal of capsaicin induced hypersensitivity by measuring latency value at 1.25 mg/kg, sc preincubated for 5 with […] followed by compound addition for 30 mins prior to capsaicin stimulation; format: functional, organism-based
[21] = target: Mu-type opioid receptor (Homo sapiens) (UniProt P35372); experiment: Inhibition of MOR (unknown origin) at 1 uM relative to control
Chain of Mu-type opioid receptor (Homo sapiens) (P35372 whole entry): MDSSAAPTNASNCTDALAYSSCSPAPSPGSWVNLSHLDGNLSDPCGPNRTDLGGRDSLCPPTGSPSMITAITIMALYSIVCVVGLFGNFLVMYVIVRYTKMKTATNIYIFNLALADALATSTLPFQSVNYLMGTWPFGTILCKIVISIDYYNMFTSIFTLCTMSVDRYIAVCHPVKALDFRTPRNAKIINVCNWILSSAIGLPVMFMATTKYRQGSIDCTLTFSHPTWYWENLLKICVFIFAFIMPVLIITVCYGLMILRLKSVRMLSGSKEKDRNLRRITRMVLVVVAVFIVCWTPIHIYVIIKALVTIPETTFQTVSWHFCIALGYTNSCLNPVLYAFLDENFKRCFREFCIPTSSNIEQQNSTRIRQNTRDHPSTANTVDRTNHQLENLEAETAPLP

Chain of Sigma non-opioid intracellular receptor 1 (Homo sapiens, UniProt Q99720) (Q99720 whole entry): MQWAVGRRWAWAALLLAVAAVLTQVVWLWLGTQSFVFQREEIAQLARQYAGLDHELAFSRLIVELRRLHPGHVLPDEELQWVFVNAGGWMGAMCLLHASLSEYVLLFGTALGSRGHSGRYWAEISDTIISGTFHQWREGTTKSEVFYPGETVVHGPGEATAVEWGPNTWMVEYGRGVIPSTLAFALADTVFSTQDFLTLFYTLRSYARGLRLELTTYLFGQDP

Structure (SMILES): c1ccc(CN2CCC3(CCc4ccccc4S3)CC2)cc1
- Ki [1]: 9.2 nM
- Ki [2]: 6.4 nM

Structure (SMILES): O=C(Cc1ccc(Cl)c(Cl)c1)N1CCC2(CCN(CCc3ccccc3)C2)C1 (stereo not given)
- Activity [3]: inactive
- Activity [4]: Dose-Dependent Effect
- Activity ([4]; 0.5 h, at 10 to 40 mg/kg): 100%

Structure (SMILES): CC(C)C[C@H](CN)CC(=O)O [PREGABALIN]
- Activity [5]: Toxic

Structure (SMILES): c1ccc(CCN2CCC3(CCN(CCc4ccccc4)C3)C2)cc1
- Activity [6]: inactive
- Activity [4]: Dose-Dependent Effect
- Activity [7]: Toxic
- Activity [8]: Toxic
- Activity [9]: Toxic

Structure (SMILES): c1ccc2c(c1)Nc1ccccc1S2 [PHENOTHIAZINE]
- Ki [10]: 4.3 nM

Structure (SMILES): C=CCN1CC[C@@]2(C)C[C@@H]1Cc1ccc(O)cc12
- Ratio Ki [11]: 5.8

Structure (SMILES): c1ccc(CCN2CCC3(CCN(c4ccccc4)C3)C2)cc1 (stereo not given)
- Activity [6]: inactive
- Activity [4]: Dose-Dependent Effect
- Activity [7]: Toxic
- Activity [8]: Toxic
- Activity [9]: Toxic

Structure (SMILES): COC1Cc2ccccc2C2(CCC(N(C)CC3CCCCC3)CC2)O1 (stereo not given)
- Ki [1]: 1.9 nM
- Ki [2]: 12 nM

Structure (SMILES): Cl.O=C(OCCN1CCOCC1)C1(c2ccccc2)CCCCC1
- Activity [8]: Toxic

Structure (SMILES): c1ccc(CN2CCC3(CC2)OCC(c2ccccc2)CO3)cc1
- Ki [1]: 0.013 nM
- Ki [2]: 813 nM

Structure (SMILES): O=[N+]([O-])c1ccc(N2CCC3(CCN(CCc4ccccc4)C3)C2)cc1 (stereo not given)
- Activity [12]: inactive
- Activity [4]: Dose-Dependent Effect
- Activity ([4]; 0.5 h, at 10 to 40 mg/kg): 100%
- Activity [7]: 50%
- Activity [13]: Active

Structure (SMILES): N#Cc1ccc(N2CCC3(CCN(CCc4ccccc4)C3)C2)cc1 (stereo not given)
- Activity [14]: Active
- Activity [15]: Non-Toxic
- Activity [4]: Dose-Dependent Effect
- Activity ([4]; 0.5 h, at 10 to 40 mg/kg): 100%
- inhibition [16]: < 50%
- inhibition [17]: < 50%
- inhibition [18]: < 50%
- inhibition [19]: < 50%
- Activity [20]: inactive
- inhibition [21]: < 50%
- Activity [9]: Toxic

Structure (SMILES): CN1CCN(CCc2ccc(Cl)c(Cl)c2)CC1
- Activity [3]: inactive
